Measurements collected from several papers.
Protocols differ between the studies behind these lines.
Effect on: cell growth or viability

O=C(NO)c1ccc(CNc2nc3cccc(-c4ccc5c(c4)OCO5)n3n2)cc1 — GI50 (NCI-H322M; SRB): 0.6 µM
O=C(c1ccc(Oc2ccc(OCc3ccccc3)cc2)c([N+](=O)[O-])c1)C(Cl)Cl — inhibition (NCI-H1975; MTT; 2.5 µM): 95.2%
C=CC(=O)NC1CCN(c2ncc3ncnc(Nc4ccc(Oc5ccc6c(c5)ncn6C)c(C)c4)c3n2)CC1 — EC50 (SUM-159-PT): 0.334 µM
C=C(F)C(=O)N1CCN(c2nc(OC[C@@H]3CCCN3C)nc3c2CCN(c2cccc4cccc(Cl)c24)C3)C[C@@H]1CC#N — IC50 (SW1463; ATP luminescence): 0.367 µM
C=CC(=O)N1CCC([C@@H]2CCNc3c(C(N)=O)c(-c4ccc(Oc5ccccc5)cc4)nn32)CC1 — IC50 (TMD8; 6 days): 0.0007 µM
CC1(C)CCC(CN2CCN(c3ccc(C(=O)NS(=O)(=O)c4ccc(NCC5CCOCC5)c([N+](=O)[O-])c4)c(Oc4cnc5[nH]ccc5c4)c3)CC2)=C(c2ccc(Cl)cc2)C1 — IC50 (Rec1; ATP luminescence; 48 h): 0.489 µM
C=CC(=O)Nc1cc(Nc2nccc(-c3cn(C)c4ccccc34)n2)c(OC)cc1N(C)CCN(C)C — IC50 (NCI-H1975; MTT; 72 h): 29.5 µM
NC(=O)c1ccc(Oc2ccc(C(=O)C(Cl)Cl)cc2[N+](=O)[O-])cc1 — inhibition (NCI-H1975; MTT; 2.5 µM): 97.2%
C=CC(=O)Nc1cc(Nc2nccc(-c3cn(C)c4ccccc34)n2)c(OC)cc1N(C)CCN(C)C — inhibition (NCI-H1975; MTT; 0.5 µM, 72 h): 69.6%
CC(C)Oc1ccc(S(=O)(=O)c2ccc(Oc3cc(OCC(N)=O)c(C(=O)C(Cl)Cl)cc3[N+](=O)[O-])cc2)cc1 — IC50 (NCI-H1975; MTT; 72 h): 0.3 µM
Cc1ccc2c(-c3cc4c(CNCc5cccnc5)cnc(C)c4o3)cc(=O)oc2c1C — IC50 (NCI-H1975; MTT; 72 h): 43.9 µM
CC1(CN)CCN(c2cnc3c(Sc4ccncc4Cl)n[nH]c3n2)CC1 — IC50 (NCI-H1975; 96 h): 6.68 µM
Cc1ccc2c(-c3cc4c(CN5CCN(Cc6ccccn6)CC5)cnc(C)c4o3)cc(=O)oc2c1 — IC50 (NCI-H1975; MTT; 72 h): 32.1 µM
O=C1c2ccccc2C(=O)c2c(Oc3ccc(C(=O)C(Cl)Cl)cc3[N+](=O)[O-])cccc21 — inhibition (NCI-H1975; MTT; 2.5 µM): 97.1%
Cc1ncc(CN2CCN(Cc3ccccn3)CC2)c2cc(C(=O)c3ccc4c(c3)OCCO4)oc12 — IC50 (NCI-H1975; MTT; 72 h): 38.8 µM
CC(=O)Nc1ccc(Oc2ccc(C(=O)C(Cl)Cl)cc2[N+](=O)[O-])cc1 — inhibition (NCI-H1975; MTT; 2.5 µM): 88.3%
